One assay has as its system T-24. Briefly: Cytotoxicity against human T24 cells after 72 hrs by SRB assay. Particulars: T-24, 72 h.
The subject of another assay is K562. Nature of the assay: Cytotoxicity against human K562 cells after 48 hrs by MTT assay. The assay is classed as functional, cell-based. Particulars: K562, 48 h. In short, it runs like this:
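Log-phase K562 cells (5 × 10⁴ cells/mL) were exposed in quadruplicate to 10⁻⁴ to 10⁻⁸ g/L drug for 48 h at 37 °C under 5% CO₂. MTT (5 mg/mL) was then added for 4 h, and formazan was dissolved in 10% SDS/5% isobutanol/HCl for 12 h at room temperature. OD was read at 570 and 630 nm. Controls were saline or DMSO, with cisplatin as the positive control.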
On the technique in general: Tetrazolium dyes change colour on reduction, which living cells bring about.

The test system of the next assay is A549. Briefly: Cytotoxicity against human A549 cells after 72 hrs by SRB assay. To be noted: A549, 72 h. In general terms: The SRB assay estimates cell density from bound dye.

≈ marks a conversion by molar mass, not a printed value.

A word on the IC50: it is the concentration that gives 50% inhibition. Read a high IC50 as weaker potency in that assay. In the case of `CC1(C)[C@H]2[C@H](O)C(=O)[C@@]34C[C@@H](CC[C@H]3[C@@]23CO[C@@H]1CC3=O)[C@@H](CO)C4=O` [LAXIFLORIN K], the IC50 worked out at 1750 µg/mL (≈ 4840 µM) with T-24 and 11.9 µg/mL (≈ 32.8 µM) in the assay with K562.
As for `C=C1[C@@H]2CC[C@@H]3[C@](C2)(C(=O)[C@@H](O)[C@@H]2C(C)(C)[C@H]4CC(=O)[C@@]32CO4)[C@@H]1O` [LAXILORIN L], the IC50 with T-24 came out at 5.16 µg/mL (≈ 14.9 µM); with A549, 24.7 µg/mL (≈ 71.2 µM); in the assay with K562, 1.13 µg/mL (≈ 3.25 µM).
On the same counts, the results for `C=C1C(=O)[C@]23C[C@H]1CC[C@H]2[C@]12CO[C@H](CC1=O)C(C)(C)C2=C(O)C3=O` [MAOECRYSTAL P] are 0.0512 µg/mL (≈ 0.15 µM), 69.5 µg/mL (≈ 203 µM) and 0.132 µg/mL (≈ 0.386 µM).
`C=C1[C@@H](OC(C)=O)[C@]23C[C@@]1(O)CC[C@H]2[C@]12CO[C@H](CC1=O)C(C)(C)[C@H]2[C@H](O)C3=O` [LAXIFLORIN M] gave a 50% inhibitory concentration (IC50) in the assay with K562 of 219 µg/mL (≈ 541 µM).
On to `C=C1C(=O)[C@]23C[C@H]1CC[C@H]2[C@]12CO[C@H](CC1=O)C(C)(C)[C@H]2[C@H](O)C3=O` [LAXIFLORIN J], for which the IC50 in the assay on T-24 came to 0.314 µg/mL (≈ 0.912 µM); in the assay on A549, 49.1 µg/mL (≈ 142 µM); with K562, 0.473 µg/mL (≈ 1.37 µM).
